Active and inactive are the calls of the source. The rule behind the calls is not given here.
Key:
[1] = test system: HT-29; assay: Cell cycle arrest in human HT-29 cells assessed as accumulation of cells at G2/M phase at 350 nM after 24 hrs by propidium iodide staining-based flow cytometric analysis (reference value: 11.4 +/- 1.4%); type: functional
[2] = test system: HT-29; assay: Cell cycle arrest in human HT-29 cells assessed as accumulation of cells at G1 phase at 250 nM after 24 hrs by propidium iodide staining-based flow cytometric analysis (reference value: 75.1 +/- 1.1%); type: functional
[3] = test system: HT-29; assay: Cell cycle arrest in human HT-29 cells assessed as accumulation of cells at G2/M phase at 100 nM after 24 hrs by propidium iodide staining-based flow cytometric analysis (reference value: 11.4 +/- 1.4%); type: functional
[4] = test system: HT-29; assay: Cell cycle arrest in human HT-29 cells assessed as accumulation of cells at sub G1 phase at 250 nM after 24 hrs by propidium iodide staining-based flow cytometric analysis (reference value: 1.2 +/- 0.3%); type: functional
[5] = test system: HT-29; assay: Cell cycle arrest in human HT-29 cells assessed as accumulation of cells at sub G1 phase at 350 nM after 24 hrs by propidium iodide staining-based flow cytometric analysis (reference value: 1.2 +/- 0.3%); type: functional
[6] = target: Tubulin (Sus scrofa) (UniProt P02554+P02550); assay: Inhibition of porcine brain tubulin polymerization at 10 uM after 2 hrs relative to control
Method in brief: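 In a brief single-concentration run, purified tubulin polymerization was measured at 10 µM and expressed as percent of vehicle-treated controls.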

[7] = test system: HT-29; assay: Cell cycle arrest in human HT-29 cells assessed as accumulation of cells at G1 phase at 350 nM after 24 hrs by propidium iodide staining-based flow cytometric analysis (reference value: 75.1 +/- 1.1%); type: functional
[8] = test system: HT-29; assay: Cell cycle arrest in human HT-29 cells assessed as accumulation of cells at G2/M phase at 250 nM after 24 hrs by propidium iodide staining-based flow cytometric analysis (reference value: 11.4 +/- 1.4%); type: functional
[9] = test system: HT-29; assay: Cell cycle arrest in human HT-29 cells assessed as accumulation of cells at S phase at 350 nM after 24 hrs by propidium iodide staining-based flow cytometric analysis (reference value: 12.3 +/- 0.4%); type: functional
[10] = test system: HT-29; assay: Cell cycle arrest in human HT-29 cells assessed as accumulation of cells at sub G1 phase at 100 nM after 24 hrs by propidium iodide staining-based flow cytometric analysis (reference value: 1.2 +/- 0.3%); type: functional
[11] = test system: HT-29; assay: Cell cycle arrest in human HT-29 cells assessed as accumulation of cells at S phase at 250 nM after 24 hrs by propidium iodide staining-based flow cytometric analysis (reference value: 12.3 +/- 0.4%); type: functional
[12] = test system: HT-29; assay: Cell cycle arrest in human HT-29 cells assessed as accumulation of cells at S phase at 100 nM after 24 hrs by propidium iodide staining-based flow cytometric analysis (reference value: 12.3 +/- 0.4%); type: functional
[13] = test system: 518A2; assay: Antiproliferative activity against human 518A2 cells after 72 hrs by MTT assay; type: functional, cell-based; conditions: for IC50: 518A2, 72 h
Method in brief: (§1)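 MTT read-out after 72 h of continuous exposure. Viability is expressed as percentage of viable cells relative to untreated controls. IC50 comes from dose-response curves. Values are means±SD of four independent experiments (two for some entries). DMSO was below 1%, with vehicle controls at equal DMSO. Precipitation was excluded spectrometrically and microscopically.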

[14] = test system: HT-29; assay: Cell cycle arrest in human HT-29 cells assessed as accumulation of cells at G1 phase at 100 nM after 24 hrs by propidium iodide staining-based flow cytometric analysis (reference value: 75.1 +/- 1.1%); type: functional
[15] = test system: A2780; assay: Antiproliferative activity against human A2780 cells after 72 hrs by SRB assay; type: functional, cell-based; conditions: A2780, 72 h
Method in brief: (§2)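 Ovarian A2780 and cisplatin-resistant A2780cis cells were exposed for 72 h and stained with SRB. IC50 comes from dose-response curves, as means±SD of three independent experiments. Final DMSO was below 1%, with matched vehicle controls.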

[16] = test system: HT-29; assay: Antiproliferative activity against human HT-29 cells after 72 hrs by MTT assay; type: functional, cell-based; conditions: HT-29, 72 h; method in brief: as §1
[17] = Antiproliferative activity against human A2780cis cells after 72 hrs by SRB assay; type: functional, cell-based; method in brief: as §2
[18] = Antiproliferative activity against human MCF7/Topo cells after 72 hrs by MTT assay; type: functional, cell-based; method in brief: as §1
[19] = test system: HCT-116; assay: Antiproliferative activity against human HCT116 cells after 72 hrs by MTT assay; type: functional, cell-based; conditions: HCT-116, 72 h; method in brief: as §1
[20] = test system: PANC-1; assay: Antiproliferative activity against human PANC1 cells after 72 hrs by MTT assay; type: functional, cell-based; conditions: PANC-1, 72 h; method in brief: as §1
[21] = test system: DLD-1; assay: Antiproliferative activity against human DLD1 cells after 72 hrs by MTT assay; type: functional, cell-based; conditions: DLD-1, 72 h; method in brief: as §1
[22] = Solubility in tween80/ethanol (1:1) solution; type: physicochemical
[23] = Antiproliferative activity against human KB-V1/Vbl cells after 72 hrs by MTT assay; type: functional, cell-based; method in brief: as §1
[24] = test system: EA.hy 926; assay: Antiproliferative activity against human EAhy926 cells after 72 hrs by MTT assay; type: functional, cell-based; conditions: EA.hy 926, 72 h; method in brief: as §1
[25] = test system: 518A2; assay: Effect on F-actin in human 518A2 cells assessed as thick stress fibers formation at 100 nM after 3 hrs by DAPI staining-based fluorescence microscopic analysis; type: cell-based
Method in brief: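 518A2 melanoma cells were treated with 100 nM for 3 h. Filamentous actin was fluorescence-labelled, nuclei were counterstained with DAPI, and the cells were imaged by fluorescence microscopy. Images come from two independent experiments.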

[26] = test system: EA.hy 926; assay: Antiangiogenic activity against human EAhy926 cells assessed as inhibition of tube formation on matrigel at 100 nM after 24 hrs by light microscopic analysis; type: functional, cell-based
Method in brief: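 Ea.Hy926 endothelial hybrid cells were seeded on matrigel with compound and examined for tubular/cord-like network formation versus untreated controls. Viability under the same conditions was checked in parallel by MTT to exclude cytotoxic effects.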

[27] = test system: Chorioallantoic membrane; assay: Antiangiogenic activity in Leghorn chicken embryo chorioallantoic membrane assessed as disruption of smaller blood vessels at 5 nmol after 6 hrs by light microscopic analysis; type: functional, tissue-based; conditions: Gallus gallus
Method in brief: (§3)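 Fertilized chicken eggs, CAM assay. Compound was applied topically into a small silicon foil ring placed on the CAM. The membrane and its extraembryonal blood vessels were monitored over 24 h, with observations at 6 h and 24 h post application.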

[28] = test system: Chorioallantoic membrane; assay: Antiangiogenic activity in Leghorn chicken embryo chorioallantoic membrane assessed as reduction in diameter of main blood vessel at 5 nmol after 24 hrs by light microscopic analysis; type: functional, tissue-based; conditions: Gallus gallus; method in brief: as §3
[29] = test system: Chorioallantoic membrane; assay: Antiangiogenic activity in Leghorn chicken embryo chorioallantoic membrane assessed as disruption of smaller blood vessels at 5 nmol after 24 hrs by light microscopic analysis; type: functional, tissue-based; conditions: Gallus gallus; method in brief: as §3
[30] = target: Tubulin (Homo sapiens) (UniProt P68371+Q9H4B7+P0DPH7+P68366+Q13509+Q71U36+P04350+Q3ZCM7+P07437+P68363+Q9BQE3+Q6PEY2+Q13885+Q9BVA1+Q9BUF5); assay: Induction of microtubule disruption in human 518A2 cells at 100 nM after 3 hrs by DAPI staining-based fluorescence microscopic analysis; type: cell-based
Method in brief: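 Microtubule organization in 518A2 melanoma cells was checked by tubulin immunofluorescence staining after 3 h exposure to 100 nM, with DAPI as the nuclear counterstain. Images come from two independent experiments.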

[31] = test system: Chorioallantoic membrane; assay: Antiangiogenic activity in Leghorn chicken embryo chorioallantoic membrane assessed as effect on blood vessel length at 5 nmol after 6 hrs by light microscopic analysis; type: functional, tissue-based; conditions: Gallus gallus; method in brief: as §3
[32] = test system: Chorioallantoic membrane; assay: Antiangiogenic activity in Leghorn chicken embryo chorioallantoic membrane assessed as reduction in blood vessel area at 5 nmol after 6 hrs by light microscopic analysis relative to control; type: functional, tissue-based; design: scale not given: the % may be the effect or the level left; conditions: Gallus gallus
Method in brief: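 The CAM assay was run with topical application into a silicon foil ring atop the CAM of fertilized chicken eggs. Area covered by blood vessels was quantified by fractal analysis relative to control.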

[33] = test system: A2780; assay: Antivascular activity against human A2780 cells xenografted in nude mouse assessed as tumor discoloration at 200 mg/kg administered on every other day and measured after 24 hrs; type: functional, organism-based; conditions: in the assay text read “administered as single dose” for “administered on every other day”
Method in brief: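 Mice bore A2780 tumor xenografts. Compound was formulated in tween80/ethanol (1:1) and injected as single doses. Tumors were inspected for discoloration as a sign of vascular disruption, and treated tumors were examined histologically for hemorrhage and necrosis.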

[34] = test system: 518A2; assay: Induction of apoptosis in human 518A2 cells at 100 nM after 24 hrs by TUNEL assay relative to control; type: functional
[35] = test system: Chorioallantoic membrane; assay: Antiangiogenic activity in Leghorn chicken embryo chorioallantoic membrane assessed as induction of hemorrhages at 5 nmol after 6 hrs by light microscopic analysis; type: functional, tissue-based; conditions: Gallus gallus; method in brief: as §3
[36] = test system: Chorioallantoic membrane; assay: Antiangiogenic activity in Leghorn chicken embryo chorioallantoic membrane assessed as induction of hemorrhages at 5 nmol after 24 hrs by light microscopic analysis; type: functional, tissue-based; conditions: Gallus gallus; method in brief: as §3
[37] = test system: 518A2; assay: Antimigratory activity against human 518A2 cells at 50 nM after 48 hrs by wound healing assay; type: functional, cell-based
[38] = test system: EA.hy 926; assay: Cytotoxicity against human EAhy926 cells at 100 nM after 24 hrs by MTT assay relative to control; type: cell-based; conditions: ea.hy 926, 24 h, 0.1 µM

Sequence of Tubulin (Sus scrofa) (P02550 whole entry, looked up): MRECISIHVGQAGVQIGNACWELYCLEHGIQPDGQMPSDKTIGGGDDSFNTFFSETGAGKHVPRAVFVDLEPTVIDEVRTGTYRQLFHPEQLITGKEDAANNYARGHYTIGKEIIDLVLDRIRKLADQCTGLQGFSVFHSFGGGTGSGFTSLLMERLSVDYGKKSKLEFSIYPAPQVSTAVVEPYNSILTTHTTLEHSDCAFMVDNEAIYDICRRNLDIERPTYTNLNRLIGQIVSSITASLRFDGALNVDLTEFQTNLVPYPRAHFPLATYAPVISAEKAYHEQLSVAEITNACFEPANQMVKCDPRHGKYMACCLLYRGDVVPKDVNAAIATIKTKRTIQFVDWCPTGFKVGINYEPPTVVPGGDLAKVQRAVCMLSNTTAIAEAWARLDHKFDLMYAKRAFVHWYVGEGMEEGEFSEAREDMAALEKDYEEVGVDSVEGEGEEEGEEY
Sequence of Tubulin (Sus scrofa) (P02554 whole entry, looked up): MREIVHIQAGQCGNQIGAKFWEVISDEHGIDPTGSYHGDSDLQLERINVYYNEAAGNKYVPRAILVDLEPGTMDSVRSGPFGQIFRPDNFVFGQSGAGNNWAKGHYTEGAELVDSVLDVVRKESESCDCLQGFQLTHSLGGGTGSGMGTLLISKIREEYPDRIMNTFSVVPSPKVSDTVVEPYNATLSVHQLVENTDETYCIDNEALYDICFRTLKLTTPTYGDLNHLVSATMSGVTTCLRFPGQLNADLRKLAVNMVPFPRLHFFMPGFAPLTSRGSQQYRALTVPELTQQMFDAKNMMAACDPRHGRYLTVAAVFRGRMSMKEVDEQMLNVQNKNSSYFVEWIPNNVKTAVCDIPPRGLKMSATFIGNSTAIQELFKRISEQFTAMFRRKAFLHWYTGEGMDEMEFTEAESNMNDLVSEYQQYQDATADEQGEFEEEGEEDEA

## N#CC1=C(N)Oc2c(ccc3ccccc23)C1c1ccc(Cl)c(F)c1 (stereo unspecified)
[1]
  Activity: 34%
[2]
  Activity: 15.4%
[3]
  Activity: 20.5%
[4]
  Activity: 25%
[5]
  Activity: 27%
[6]
  inhibition: 44.1%
[7]
  Activity: 21%
[8]
  Activity: 50.4%
[9]
  Activity: 14.9%
[10]
  Activity: 9.3%
[11]
  Activity: 9.4%
[12]
  Activity: 14.7%
[13]
  Activity: Dose-dependent effect
  IC50: 425 nM
[14]
  Activity: 56%
[15]
  IC50: 48.5 nM
[16]
  IC50: 172 nM
[17]
  IC50: 57.3 nM

## COc1c(Cl)cc(C2C(C#N)=C(N)Oc3c2ccc2ccccc32)cc1Cl (stereo unspecified)
[18]
  IC50: 29.9 nM
[19]
  IC50: 69.2 nM
[20]
  IC50: 27.9 nM
[21]
  IC50: 59 nM
[22]
  solubility: Insoluble
[13]
  Activity: Dose-dependent effect
  IC50: 44.6 nM
[23]
  IC50: 30.2 nM
[24]
  IC50: 32.6 nM
[15]
  IC50: 16.7 nM
[16]
  IC50: 103 nM
[17]
  IC50: 19.2 nM

## N#CC1=C(N)Oc2c(ccc3ccccc23)C1c1cccc(C#N)c1 (stereo unspecified)
[1]
  Activity: 13.3%
[2]
  Activity: 59.6%
[3]
  Activity: 19.7%
[4]
  Activity: 11.8%
[18]
  IC50: 0.41 nM
[25]
  Activity: Active
[26]
  Activity: Active
[20]
  IC50: < 0.1 nM
[5]
  Activity: 10.6%
[27]
  Activity: Active
[21]
  IC50: 2.6 nM
[28]
  Activity: Active
[29]
  Activity: inactive
[30]
  Activity: Active
[7]
  Activity: 60.5%
[8]
  Activity: 10.1%
[9]
  Activity: 15.6%
[31]
  Activity: Active
[10]
  Activity: 4.2%
[32]
  Activity: 56%
[33]
  Activity: inactive
[11]
  Activity: 18.5%
[12]
  Activity: 25.1%
[34]
  Activity: 69.4%
[13]
  Activity: Dose-dependent effect
  IC50: < 0.1 nM
[35]
  Activity: Active
[23]
  IC50: < 0.1 nM
[24]
  IC50: 4.3 nM
[36]
  Activity: inactive
[37]
  Activity: Active
[14]
  Activity: 51%
[15]
  IC50: 14.8 nM
[38]
  Activity: > 68%
[16]
  IC50: 110 nM
[17]
  IC50: 17.9 nM

Source: ChEMBL document CHEMBL4330063, “New naphthopyran analogues of LY290181 as potential tumor vascular-disrupting agents” (Eur J Med Chem, 2019)
